# Compound activity deposited in PubChem BioAssay by several laboratories.
# Many of the other results were omitted from the sample, so hits are more common in it than they were.
# hiPSC survival: hiPSC single-cell survival enhancement | ATPlite luminescence; 100% = ROCK inhibitor wells, 0% = DMSO | survival enhancement, % at 20 µM | 0.044% of 360,000 active; in the data active = survival enhancement above about 18%;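 also: cells exposed to compounds for 16 hours before the ATP read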
# UPR XBP1 act: adaptive UPR (XBP1) activation. CHO-XBP1 luciferase reporter, IRE1-XBP1 UPR activation, luminescence; percent of tunicamycin response, DMSO as zero. activation, % at 20 µM. 0.33% of 330,000 active;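 active = versus positive control, 20 µM dose yields 30% or more activation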;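 also: 100% = tunicamycin at 10 µg/mL and 0% = DMSO only wells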
#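 Material: CHO cell line with stable XBP1 luciferase reporter; buffer or medium: F12 medium containing 10% fetal bovine serum; compound: single point, 20 µM final compound, 1% DMSO; incubation: 6 h treatment, 37 °C; measured by: glow luminescence from Steady-Glo reagent; evaluation: activation, % of tunicamycin; control set: tunicamycin high, DMSO low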
# Cardio protect: modulators protecting cardiomyocytes from myocardial damage; H9c2 cardiomyocytes, H2O2 injury protection, ATPLite, 2 h; protection from H2O2 cell death, % at 20 µM; 0.63% of 360,000 active;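 active = compounds giving at least 50% protection of heart cells from peroxide-induced death in the single-dose screen, raw or plate-pattern-corrected value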;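 also: 0% = DMSO wells with peroxide and 100% = DMSO wells without peroxide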
# CHOP UPR activ: apoptotic UPR (CHOP) activation. 0.34% of 330,000 active. CHO-CHOP luciferase reporter, luminescence; percent of tunicamycin response over DMSO baseline. activation, % at 10 µM;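 active = at 10 µM dose, activation of 40% or more, normalized to positive control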;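 also: 100% = tunicamycin at 10 µg/mL and 0% = DMSO alone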
#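 Dosing – one dose, 10 µM in 0.5% DMSO · System – CHO-CHOP cells, stable luciferase reporter of PERK-eIF2a-CHOP signalling · Input – 500 cells/well · Control set – tunicamycin 10 µg/mL final as positive, DMSO-only wells as negative · Timing – 6 h compound treatment, 37 °C · Measure – % activation vs tunicamycin · Technique – luminescence read with Steady-Glo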
# CHOP inh: blocks CHOP induction under ER stress; CHO-K1 CHOP-promoter luciferase, tunicamycin-induced, 15-18 h; inhibition, % at 10 µM; 3.8% of 220,000 active; AID 2732;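 active = compounds that reduced the stress-induced luciferase reporter signal by more than about 70% of percent inhibition, limit read from the data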;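 also: 0% = tunicamycin plus vehicle and 100% = wells without tunicamycin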
# The depositor's hits bear a star; . = no result shown.
SMILES,hiPSC survival,UPR XBP1 act,Cardio protect,CHOP UPR activ,CHOP inh
CCN(CC)c1nc(Oc2ccc(C(=O)OC)cc2)nc(N2CCOCC2)n1,0,-1,-5,1,85*
COc1ccc([N+](=O)[O-])cc1NC(=S)NC(NC(=O)C(c1ccccc1)c1ccccc1)C(Cl)(Cl)Cl (stereo not given),3,2,-22,15,73*
CC(=O)Nc1ccc(N2CCCCC2)c(C(=O)Nc2cccc(C)c2)c1,-1,2,-4,2,31
O=c1[nH]c2cc3c(cc2cc1CN(Cc1nnnn1CC1CCCO1)C1CCCCC1)OCO3 (stereo not given),-1,-1,57*,3,1
CCC(C(=O)Nc1ccc2[nH]ncc2c1)c1ccccc1 (stereo not given),62*,-4,-5,-2,.
CCn1cc(/C=C(\NC(=O)c2ccccc2OC)C(=O)NCCN2CCOCC2)c2ccccc21,1,.,20,.,.
Cc1ccc(-c2cc3ccccc3nc2N2CCOCC2)cc1,0,-4,-10,-1,72*
CCN1CCN(Cc2ccc(NC(=O)c3cc(NC(=O)c4ccc5n[nH]nc5c4)cc(OC)c3)cc2C(F)(F)F)CC1,-3,0,1,0,-2
CCOc1ccc2[nH]c(=O)c(CN(Cc3cccs3)C(CC)c3nnnn3C(C)(C)CC)cc2c1 (stereo not given),-3,.,67*,.,65
C[C@H](CO)N1C[C@H](C)[C@@H](CN(C)C(=O)Nc2ccccc2)Oc2ccc(NC(=O)Nc3ccc(C(F)(F)F)cc3)cc2C1=O,-2,1,-2,1,.
NC(=O)CC(NC(=O)Cc1ccc(Br)cc1)c1ccc(NCc2ccc(F)cc2)c([N+](=O)[O-])c1 (stereo not given),0,-2,3,1,93*
Cc1cccc(NC(=O)c2nc[nH]c2C(=O)NCCCCNC(=O)c2[nH]cnc2C(=O)Nc2cccc(C)c2)c1,3,21,56*,9,.
O=C(CNC(=O)c1ccccc1Br)N/N=C/c1cc(Br)ccc1O,3,-1,74*,-2,59
CC1CCCCN1C(=O)CSc1nnc2c(n1)[nH]c1ccc(F)cc12 (stereo not given),0,0,-4,5,.
Cc1[nH]c2ccccc2c1C(=O)CSc1nc2ncc(Cl)cc2[nH]1,2,-3,21,-1,86*
O=C(O)c1ccc(Oc2ccc([N+](=O)[O-])cc2)c([N+](=O)[O-])c1,3,.,-2,.,.
COc1ccc(S(=O)(=O)NCCSc2ccc(C)cc2)cc1OC,1,-2,-18,0,36
COc1ccc(N=Cc2c(O)c3ccccc3n2C(C)=O)cc1,-1,5,-10,4,-5
O=C(Cc1ccccc1)N/N=C/c1cc(Br)c(Br)o1,-2,3,-5,2,76*
Cc1cccc2cc(C#N)c(NCCNC(=O)NC3CCCCC3)nc12,0,0,0,1,72*
Cc1ccc2oc(=O)n(CCCOc3ccccc3C)c2c1,0,3,-7,1,82*
COc1ccc(C(=O)c2no[n+]([O-])c2C(=O)c2ccc(OC)cc2)cc1,0,-9,-32,-4,56
Cc1cccc(NC(=O)CCC(=O)N/N=C/c2cc([N+](=O)[O-])ccc2O)c1,-2,-1,58*,1,31
C/C(=N\Nc1nc(C)cc(-c2ccccc2)n1)c1ccc(C)o1,0,2,48*,0,-1
O=C(Cn1cnc2cc([N+](=O)[O-])ccc2c1=O)Nc1ccc(Br)cc1,0,-2,-1,0,6
SMILES,hiPSC survival,UPR XBP1 act,Cardio protect,CHOP UPR activ,CHOP inh
Cn1c(-c2ccco2)n[nH]c1=S,2,0,-1,-1,-7
Nc1ccc(Sc2ccc([N+](=O)[O-])cc2)cc1,0,1,-14,-1,10
COCc1ccc(C(=O)N2CCCC(Nc3ccc4c(c3)OCCO4)C2)o1 (stereo not given),0,-3,3,1,.
COc1ccc(NC(=O)Cn2nnc(-c3ccccc3NS(=O)(=O)c3ccccc3)n2)cc1,-4,-1,-7,3,69
CCS(=O)(=O)N1Cc2ccccc2CC1C(=O)OCC(=O)Nc1ccc(C)cc1 (stereo not given),0,2,6,-1,20
O=C(CNC(=O)c1nc[nH]c1C(=O)NCC(=O)OCc1ccccc1)OCc1ccccc1,-1,1,96*,1,.
NS(=O)(=O)c1ccc(N=Nc2ccc(O)c3ncccc23)cc1,0,3,21,21,.
CC(C)N1CC(=O)N2CSCC2C1=O (stereo not given),-3,.,.,.,.
COc1ccccc1NC(=O)COc1cccc2c1CCNC2=O,0,3,64*,0,.
CCOc1ccc(-c2cc(CCCC(=O)N3CCN(c4ccc(OC)cc4)CC3)no2)cc1,-2,-5,-13,0,94*
O=C(CNC(=O)c1ccco1)OCc1cccc(Cl)c1,-1,-1,6,-2,74*
Cc1ccccc1OCC(=O)NCC(=O)N/N=C/c1cccc([N+](=O)[O-])c1,.,-1,.,-1,-8
Cc1ccc2c(c1)sc1nc(=O)n(-c3ccc(Cl)cc3)c(=O)n12,0,9,-6,3,80*
Oc1ccc(Cl)cc1/C=N/c1nccs1,1,-1,16,-1,12
Oc1c(Br)cc(Br)cc1C=Nc1cccnc1,0,1,52*,0,.
C=CC[n+]1c(-c2ccc(OCC)cc2)csc1NNC(=O)Nc1ccccc1,3,-2,-24,1,73*
CCOc1ccc(-c2nc(CSCC(=O)N3CCN(C(=O)c4ccco4)CC3)c(C)o2)cc1,-3,2,-16,3,38
CCOc1ccc(-c2nc(C#N)c(NCc3ccc4c(c3)OCO4)o2)cc1,2,5,-21,2,78*
CC(C)(C)c1ccc(S(=O)(=O)NCC(=O)Nc2ccc(-c3nc4ccccc4s3)cc2)cc1,-2,-2,-18,6,96*
CC(C)(C)c1csc(NNC(=O)c2ccc(Br)cc2)n1,0,1,55*,4,42
Cc1cc(Nc2ccccc2)c2c([N+](=O)[O-])c(C)cc(C)c2n1,0,6,-15,-3,92*
CC(C)Cc1nc(C(N)=O)c2[nH]c(=O)n(-c3ccc(F)cc3)c2n1,0,0,2,1,20
O=C1C2C3C=CC(C4CC34)C2C(=O)N1/N=C/c1ccc(-c2ccc(F)cc2[N+](=O)[O-])o1 (stereo not given),-2,0,6,4,-1
CC(=O)NC(CC(=O)OCc1ccc([N+](=O)[O-])cc1)c1ccccc1 (stereo not given),0,1,9,2,.
